Laboratory results as given in article PMC12080315 (Chemistry (Weinheim an Der Bergstrasse, Germany), 2025).
Entries after “also recorded” stand apart in the source; their conditions may differ.

Key:
[1] = biological target: recombinant FTase (Homo sapiens, UniProt P49354+P49356); experiment: Fluorescent in vitro FTase inhibition assay; type: biochemical; conditions: for selectivity for FTase over GGTase I: ratio of K i values GGTase I / FTase
Outline: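 Recombinant FTase (25–37 nM) was reacted with dansyl-labelled K-Ras4B C-terminal peptide (1 µM) and FPP (5 µM), with test compound at 0–500 µM. Enzyme, substrates and compound were spotted separately, then buffer was added to start the reaction. Fluorescence (ex 340/em 520 nm) was followed for 5 min. n = 3, SEM.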

[2] = biological target: recombinant GGTase I (Homo sapiens, UniProt P49354+P53609); experiment: Fluorescent in vitro GGTase I inhibition assay; type: biochemical
recombinant GGTase I, sequence (P53609 whole entry, one chain of several): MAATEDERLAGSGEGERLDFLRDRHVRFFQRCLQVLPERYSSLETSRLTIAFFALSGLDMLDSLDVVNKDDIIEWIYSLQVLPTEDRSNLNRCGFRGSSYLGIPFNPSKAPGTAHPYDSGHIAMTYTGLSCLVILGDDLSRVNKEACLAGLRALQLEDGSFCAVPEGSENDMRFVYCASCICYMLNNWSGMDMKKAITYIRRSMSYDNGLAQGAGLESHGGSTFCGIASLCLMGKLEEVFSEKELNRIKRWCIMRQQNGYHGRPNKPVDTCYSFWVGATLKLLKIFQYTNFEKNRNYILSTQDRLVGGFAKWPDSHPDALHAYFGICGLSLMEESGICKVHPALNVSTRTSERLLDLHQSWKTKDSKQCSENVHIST
Outline: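 Recombinant GGTase I (25–37 nM) was run with dansyl-labelled K-Ras C-terminal peptide (1 µM) and test compound at 0–500 µM. GGPP was diluted to a 110 µM working stock before use. Buffer was 50 mM Tris-HCl pH 7.5 with MgCl2, ZnCl2, dodecyl maltoside and DTT, at 37 °C. Fluorescence kinetics (ex 340/em 520 nm) were recorded over 5 min. n = 3, SEM.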

[3] = system: MiaPaCa2 cells; experiment: Antiproliferative activity, trypan blue cell viability assay; type: cell-based, human; conditions: for IC50: Homo sapiens, MIA PaCa-2, 72 h, read-out: IC50, antiproliferation activity
Outline: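 MiaPaCa2 cells (K-Ras G12C) seeded at 1×10³ cells/well and left overnight at 37 °C, 5% CO2. Next day they were given various concentrations of test compound and incubated 72 h at 37 °C, 5% CO2. A trypan blue assay followed, […]. Sotorasib served as positive control. n = 3, mean ± SEM.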

[4] = system: K‐Ras prenylation; experiment: Gel-shift assay; type: cell-based, human; conditions: MiaPaca‐2 cells, 48 hours, 30 and 100 µM
Outline: (§1)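 MiaPaCa2 cells were grown in DMEM with 10% heat-inactivated FBS and 1% penicillin-streptomycin. They were treated 48 h with vehicle or test compound at 30 and 100 µM; the positive control, a dual FTase/GGTase I inhibitor, was used at 10 and 30 µM. Cells were PBS-washed and lysed with protease and phosphatase inhibitors. Lysates ran on 4–20% SDS-PAGE gel-shift blots, probed with anti-K-Ras or anti-Rap1A+B, plus anti-vinculin.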

[5] = system: Rap1 geranylgeranylation; experiment: Gel-shift assay; type: cell-based, human; conditions: MiaPaca‐2 cells, 48 hours, 30 and 100 µM
Outline: as §1

recombinant FTase, sequence (P49356 whole entry, one chain of several): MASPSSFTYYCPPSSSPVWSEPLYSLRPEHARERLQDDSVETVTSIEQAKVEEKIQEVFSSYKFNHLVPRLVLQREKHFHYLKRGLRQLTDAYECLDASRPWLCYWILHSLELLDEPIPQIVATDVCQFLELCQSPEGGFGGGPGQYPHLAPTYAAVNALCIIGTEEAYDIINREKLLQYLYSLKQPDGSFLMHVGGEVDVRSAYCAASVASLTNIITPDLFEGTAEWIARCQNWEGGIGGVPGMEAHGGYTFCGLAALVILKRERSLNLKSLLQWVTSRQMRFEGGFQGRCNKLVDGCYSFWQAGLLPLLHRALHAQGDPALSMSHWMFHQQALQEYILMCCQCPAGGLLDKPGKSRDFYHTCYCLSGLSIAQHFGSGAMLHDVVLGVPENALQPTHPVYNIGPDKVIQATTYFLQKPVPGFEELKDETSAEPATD

Row | IC50 [1] [nM] | Ki [1] [nM] | IC50 [2] [nM] | Ki [2] [nM] | Structure (SMILES) | other results
1 | 330 | 2 ± 0.2 | 530 | 17 ± 5 | CSCC[C@H](NC(=O)NC1(c2ccccc2)CCN(Cc2cncn2Cc2ccc(-n3cc(COCCCCCCNC(=O)c4ccc(C(=N)N)cc4)nn3)cc2)CC1)C(=O)O [Compound 5e, ((1‐((1‐(4‐(4‐(((6‐(4‐Carbamimidoylbenzamido)hexyl)oxy)methyl)‐1H‐1,2,3‐triazol‐1‐yl)benzyl)‐1H‐imidazol‐5‐yl)methyl)‐4‐phenylpiperidin‐4‐yl)carbamoyl)‐L‐methionine] | –
2 | 290 | 1.7 ± 0.5 | 7840 | 250 ± 50 | CSCC[C@H](NC(=O)NC1(c2ccccc2)CCN(Cc2cncn2Cc2ccc(-n3cc(COCCCCCCNC(=N)N)nn3)cc2)CC1)C(=O)O [Compound 5a, ((1‐((1‐(4‐(4‐(((6‐Guanidinohexyl)oxy)methyl)‐1H‐1,2,3‐triazol‐1‐yl)benzyl)‐1H‐imidazol‐5‐yl)methyl)‐4‐phenylpiperidin‐4‐yl)carbamoyl)‐L‐methionine] | selectivity for FTase over GGTase I [1]: 147 fold
3 | 752 | 4.6 ± 0.08 | 90 | 2.9 ± 0.7 | CSCC[C@H](NC(=O)NC1(c2ccccc2)CCN(Cc2cncn2Cc2ccc(-n3cc(COCCCCCCNC(=O)c4ccc(N)cc4)nn3)cc2)CC1)C(=O)O [Compound 5c, ((1‐((1‐(4‐(4‐(((6‐(4‐Aminobenzamido)hexyl)oxy)methyl)‐1H‐1,2,3‐triazol‐1‐yl)benzyl)‐1H‐imidazol‐5‐yl)methyl)‐4‐phenylpiperidin‐4‐yl)carbamoyl)‐L‐methionine] | –
4 | 300 | 1.8 ± 0.4 | 96 | 3.1 ± 0.5 | CSCC[C@H](NC(=O)NC1(c2ccccc2)CCN(Cc2cncn2Cc2ccc(-n3cc(COCCCCCCNC(=O)c4ccc(NC(=N)N)cc4)nn3)cc2)CC1)C(=O)O [Compound 5d, ((1‐((1‐(4‐(4‐(((6‐(4‐Guanidinobenzamido)hexyl)oxy)methyl)‐1H‐1,2,3‐triazol‐1‐yl)benzyl)‐1H‐imidazol‐5‐yl)methyl)‐4‐phenylpiperidin‐4‐yl)carbamoyl)‐L‐methionine] | –
5 | 630 | 3.8 ± 1.1 | 2400 | 77 ± 51 | CSCC[C@H](NC(=O)NC1(c2ccccc2)CCN(Cc2cncn2Cc2ccc(-n3cc(COCCCCCCN)nn3)cc2)CC1)C(=O)O [Compound 5b, ((1‐((1‐(4‐(4‐(((6‐Aminohexyl)oxy)methyl)‐1H‐1,2,3‐triazol‐1‐yl)benzyl)‐1H‐imidazol‐5‐yl)methyl)‐4‐phenylpiperidin‐4‐yl)carbamoyl)‐L‐methionine] | selectivity for FTase over GGTase I [1]: 20 fold
6 | – | 790 ± 45 | > 500000 | – | CSCC[C@H](NC(=O)NC1(c2ccccc2)CCN(Cc2cnc[nH]2)CC1)C(=O)O [Compound 1, ((1‐((1H‐Imidazol‐5‐yl)methyl)‐4‐phenylpiperidin‐4‐yl)carbamoyl)‐L‐methionine] | –
7 | 350 | 2.1 ± 0.5 | 6480 | 210 | CSCC[C@H](NC(=O)NC1(c2ccccc2)CCN(Cc2cncn2Cc2ccc(N=[N+]=[N-])cc2)CC1)C(=O)O [Compound 3, ((1‐((1‐(4‐Azidobenzyl)‐1H‐imidazol‐5‐yl)methyl)‐4‐phenylpiperidin‐4‐yl)carbamoyl)‐L‐methionine] | increase in potency for FTase compared to 1 ([1]; ratio of K i values): 376 fold; selectivity for FTase over GGTase I [1]: 100 fold

The remaining lines, values behind:

Row | Structure (SMILES) | IC50 [1] [nM] | Ki [1] [nM] | IC50 [2] [nM] | Ki [2] [nM] | other results
8 | C#CCOCCCCCCNC(=O)c1ccc(C(=N)N)cc1 [Compound 13, 4‐Carbamimidoyl‐N‐(6‐(prop‐2‐yn‐1‐yloxy)hexyl)benzamide] | > 500000 | – | > 500000 | – | antiproliferative activity (result in words) ([3]; MiaPaCa2 cells, 72 hours, trypan blue assay): inactive
9 | COC(=O)[C@H](CCSC)NC(=O)NC1(c2ccccc2)CCN(Cc2cncn2Cc2ccc(-n3cc(COCCCCCCNC(=O)c4ccc(N)cc4)nn3)cc2)CC1 [Compound 4c, Methyl ((1‐((1‐(4‐(4‐(((6‐(4‐aminobenzamido)hexyl)oxy)methyl)‐1H‐1,2,3‐triazol‐1‐yl)benzyl)‐1H‐imidazol‐5‐yl)methyl)‐4‐phenylpiperidin‐4‐yl)carbamoyl)‐L‐methioninate] | – | – | – | – | inhibition of prenylation (processing) of K‐Ras in cells [4]: able to inhibit; also recorded: inhibit the processing; also recorded: disrupt the processing; inhibition of geranylgeranylation (processing) of Rap1 in cells [5]: inhibited; also recorded: more potent than 2; also recorded: inhibit the processing; also recorded: disrupt the processing
10 | C#CCOCCCCCCNC(=N)N [Compound 12, 1‐(6‐(Prop‐2‐yn‐1‐yloxy)hexyl)guanidine] | > 500000 | – | – | – | –
11 | C=CC(=O)N1CCN(c2nc(=O)n(-c3c(C)ccnc3C(C)C)c3nc(-c4c(O)cccc4F)c(F)cc23)[C@@H](C)C1 [sotorasib, reference compound] | – | – | – | – | IC50 [3]: 10 to 100 nM
12 | COC(=O)[C@H](CCSC)NC(=O)NC1(c2ccccc2)CCN(Cc2cncn2Cc2ccc(-n3cc(COCCCCCCNC(=O)c4ccc(C(=N)N)cc4)nn3)cc2)CC1 [Compound 4e, Methyl ((1‐((1‐(4‐(4‐(((6‐(4‐carbamimidoylbenzamido)hexyl)oxy)methyl)‐1H‐1,2,3‐triazol‐1‐yl)benzyl)‐1H‐imidazol‐5‐yl)methyl)‐4‐phenylpiperidin‐4‐yl)carbamoyl)‐L‐methioninate] | – | – | – | – | inhibition of geranylgeranylation (processing) of Rap1 in cells [5]: did not inhibit
13 | COC(=O)[C@H](CCSC)NC(=O)NC1(c2ccccc2)CCN(Cc2cncn2Cc2ccc(-n3cc(COCCCCCCNC(=O)c4ccc(NC(=N)N)cc4)nn3)cc2)CC1 [Compound 4d, Methyl ((1‐((1‐(4‐(4‐(((6‐(4‐guanidinobenzamido)hexyl)oxy)methyl)‐1H‐1,2,3‐triazol‐1‐yl)benzyl)‐1H‐imidazol‐5‐yl)methyl)‐4‐phenylpiperidin‐4‐yl)carbamoyl)‐L‐methioninate] | – | – | – | – | inhibition of geranylgeranylation (processing) of Rap1 in cells [5]: did not inhibit
14 | COC(=O)[C@H](CCSC)NC(=O)NC1(c2ccccc2)CCN(Cc2cncn2Cc2ccc(N=[N+]=[N-])cc2)CC1 [Compound 2, Methyl ((1‐((1‐(4‐azidobenzyl)‐1H‐imidazol‐5‐yl)methyl)‐4‐phenylpiperidin‐4‐yl)carbamoyl)‐L‐methioninate] | – | – | – | – | IC50 [3]: 100 to 1000 nM; IC50 relative to that of sotorasib ([3]; MiaPaCa2 cells, 72 hours): approximately 10 fold; inhibition of prenylation (processing) of K‐Ras in cells [4]: able to inhibit; also recorded: inhibit the processing; inhibition of geranylgeranylation (processing) of Rap1 in cells [5]: inhibited; also recorded: inhibit the processing
